Measured values as given in ChEMBL document CHEMBL1124946, “Cephalosporins to carbapenems: 1-oxygenated carbapenems and carbapenams” (1990).

Columns and labels:
Citrobacter koseri [1] = assay: In vitro minimal inhibitory concentration (MIC) in brain-heart infusion broth in the presence of hog liver esterase(1:1.5) in Citrobacter diversus 031; type: functional
Procedure, shortened: (§1)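 Two-fold serial broth dilution in brain-heart infusion broth. POM ester prodrugs were incubated with hog liver esterase (1:1.5) in the broth so the ester is converted in situ to the free acid. The MIC is the lowest concentration that inhibits growth.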

Escherichia coli [2] = assay: In vitro minimal inhibitory concentration (MIC) in brain-heart infusion broth in the presence of hog liver esterase(1:1.5) in Escherichia coli 129; type: functional; procedure, shortened: as §1
Enterobacter cloacae [3] = assay: In vitro minimal inhibitory concentration (MIC) in brain-heart infusion broth in the presence of hog liver esterase(1:1.5) in […] 009; type: functional; procedure, shortened: as §1
Klebsiella pneumoniae [4] = assay: In vitro minimal inhibitory concentration in brain-heart infusion broth in presence of hog liver esterase(1:1.5) in Klebsiella pneumoniae 079; type: functional; procedure, shortened: as §1
Morganella morganii = assay: In vitro minimal inhibitory concentration (MIC) in brain-heart infusion broth in the presence of hog liver esterase(1:1.5) in Morganella morganii 001; type: functional; procedure, shortened: as §1
Pseudomonas aeruginosa = assay: In vitro minimal inhibitory concentration (MIC) in brain-heart infusion broth in the presence of hog liver esterase(1:1.5) in Pseudomonas aeruginosa 104; type: functional; procedure, shortened: as §1
Staphylococcus aureus [5] = assay: In vitro minimal inhibitory concentration (MIC) in brain-heart infusion broth in the presence of hog liver esterase(1:1.5) in Staphylococcus aureus 005; type: functional; procedure, shortened: as §1
[6] = In vitro minimal inhibitory concentration (MIC) in brain-heart infusion broth in the presence of hog liver esterase(1:1.5) in Serr. marc. 095; type: functional; details: Serratia marcescens; procedure, shortened: as §1
Staphylococcus aureus [7] = assay: In vitro minimal inhibitory concentration (MIC) in brain-heart infusion broth in the presence of hog liver esterase(1:1.5) in Staphylococcus aureus 400; type: functional; procedure, shortened: as §1
Escherichia coli [8] = assay: In vitro minimal inhibitory concentration (MIC) in brain-heart infusion broth in the presence of hog liver esterase(1:1.5) in Escherichia coli 266; type: functional; procedure, shortened: as §1
Klebsiella pneumoniae [9] = assay: In vitro minimal inhibitory concentration (MIC) in brain-heart infusion broth in the presence of hog liver esterase(1:1.5) in Klebsiella pneumoniae 009; type: functional; procedure, shortened: as §1
Streptococcus pyogenes = assay: In vitro minimal inhibitory concentration (MIC) in brain-heart infusion broth in the presence of hog liver esterase(1:1.5) in Streptococcus pyogenes 203; type: functional; procedure, shortened: as §1
Haemophilus influenzae = assay: In vitro minimal inhibitory concentration (MIC) in brain-heart infusion broth in the presence of hog liver esterase(1:1.5) in Haemophilus influenzae 012
Citrobacter koseri [10] = assay: In vitro minimal inhibitory concentration in brain-heart infusion broth in presence of hog liver esterase(1:1.5) in Citrobacter diversus 031; type: functional; procedure, shortened: as §1
Klebsiella pneumoniae [11] = assay: In vitro minimal inhibitory concentration in brain-heart infusion broth in the presence of hog liver esterase(1:1.5) in Klebsiella pneumoniae 079; type: functional; procedure, shortened: as §1
Enterobacter cloacae [12] = assay: In vitro minimal inhibitory concentration in brain-heart infusion broth in the presence of hog liver esterase(1:1.5) in […] 009; type: functional; procedure, shortened: as §1

Row | Compound | MIC (Citrobacter koseri [1]) [µg/mL] | MIC (Escherichia coli [2]) [µg/mL] | MIC (Enterobacter cloacae [3]) [µg/mL] | MIC (Klebsiella pneumoniae [4]) [µg/mL] | MIC (Morganella morganii) [µg/mL] | MIC (Pseudomonas aeruginosa) [µg/mL] | MIC (Staphylococcus aureus [5]) [µg/mL] | MIC [6] [µg/mL] | MIC (Staphylococcus aureus [7]) [µg/mL] | MIC (Escherichia coli [8]) [µg/mL] | MIC (Klebsiella pneumoniae [9]) [µg/mL] | MIC (Streptococcus pyogenes) [µg/mL] | MIC (Haemophilus influenzae) [µg/mL] | MIC (Citrobacter koseri [10]) [µg/mL] | MIC (Klebsiella pneumoniae [11]) [µg/mL] | MIC (Enterobacter cloacae [12]) [µg/mL]
1 | C[C@H]1C(=O)[C@@H]2[C@H](NC(=O)OCc3ccccc3)C(=O)N2[C@H]1C(=O)OCOC(=O)C(C)(C)C | > 200 | > 200 | > 200 | > 200 | > 200 | > 200 | 100 | > 200 | > 200 | > 200 |  |  |  |  |  | 
2 | CC1=C(C(=O)OCOC(=O)C(C)(C)C)N2C(=O)[C@H]([C@@H](C)O)[C@H]2C1O (stereo partly drawn) |  | 6.25 | 12.5 |  | 50 | 100 | 3.12 |  | 1.56 | 6.25 | 6.25 | 0.78 | 6.25 |  |  | 
3 | CC(=O)OC1[C@H](C)C(C(=O)OCOC(=O)C(C)(C)C)N2C(=O)[C@H](NC(=O)COc3ccccc3)[C@@H]12 (stereo partly drawn) |  | > 200 | > 200 |  | > 200 | > 200 | > 200 | > 200 | > 200 | > 200 |  |  |  | > 200 | > 200 | 
4 | CCN1CCN(C(=O)N[C@@H](C(=O)N[C@@H]2C(=O)N3[C@@H]2C(O)[C@H](C)[C@@H]3C(=O)OCOC(=O)C(C)(C)C)c2ccccc2)C(=O)C1=O (stereo partly drawn) |  | > 200 | 12.5 |  | < 0.39 | 200 | 25 | 25 | > 200 | 6.25 |  |  |  | 12.5 | 12.5 | 
5 | C[C@H]1C(O)[C@@H]2[C@H](NC(=O)COc3ccccc3)C(=O)N2[C@H]1C(=O)OCOC(=O)C(C)(C)C (stereo partly drawn) | > 200 | > 200 | > 200 | > 200 | > 200 | > 200 | 25 | > 200 | 50 | > 200 |  |  |  |  |  | 
6 | N[C@@H](C(=O)N[C@@H]1C(=O)N2C(C(=O)O)=C(Cl)CS[C@H]12)c1ccccc1 [CEFACLOR ANHYDROUS] |  | 50 | > 200 |  | > 200 | > 200 | 1.56 |  | 3.12 | 3.12 | 1.56 | 0.05 | 3.12 |  |  | 
7 | CC1(C)S[C@@H]2[C@H](NC(=O)COc3ccccc3)C(=O)N2[C@H]1C(=O)O [PENICILLIN V] | > 200 | > 200 |  |  | > 200 | > 200 | < 0.025 | > 200 | 50 | 100 | > 200 | < 0.025 | 6.25 |  | > 200 | > 200
8 | C[C@@H](O)[C@H]1C(=O)N2C(C(=O)O)=C(SCCN)C[C@H]12 [THIENAMYCIN] |  | 0.39 | 0.39 |  | 6.25 | 3.12 | < 0.025 |  | < 0.025 | 0.1 | 0.2 | < 0.025 | 0.78 |  |  | 
